Compound activity from PubChem.
Shown are actives, neighbours in structure and some others; about 1.4% of the full set was active somewhere.
PG9 binder = small molecules binding HIV-1 gp120 antibody PG9; TR-FRET gp120-PG9 antibody binding; inhibition, % at 6.7 µM; 360,000 tested, 0.43% active; AID 624416; in the data active = inhibition above about 8.5%
Rev-erbA mod = modulates human Rev-erb alpha binding to DNA. 370,000 tested, 0.79% active. Rev-erbα–FITC-DNA binding, fluorescence polarization, 90 min. activity, % at 10 µM;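 active = activity above about 14%, limit read from the data; passing the limit was not always enough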;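 also: 0% = DMSO wells with 35 nM protein and 100% = DMSO wells with 750 nM protein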
NR2E3 ag-1 = agonists of human nuclear receptor NR2E3. Q9Y5X4. GST-NR2E3/biotin-RetCOR TR-FRET, 1536-well. inhibition of corepressor binding, % at 4.78 µM. 320,000 tested, 0.12% active. AID 2300;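 active = percent inhibition above the cutoff of mean plus 3 SD of all tested compounds, set per screening campaign, cut at about 20% in these data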;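 also: 0% = DMSO wells and 100% = biotin wells as full block of FRET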
Target sequence (Q9Y5X4 whole entry, looked up): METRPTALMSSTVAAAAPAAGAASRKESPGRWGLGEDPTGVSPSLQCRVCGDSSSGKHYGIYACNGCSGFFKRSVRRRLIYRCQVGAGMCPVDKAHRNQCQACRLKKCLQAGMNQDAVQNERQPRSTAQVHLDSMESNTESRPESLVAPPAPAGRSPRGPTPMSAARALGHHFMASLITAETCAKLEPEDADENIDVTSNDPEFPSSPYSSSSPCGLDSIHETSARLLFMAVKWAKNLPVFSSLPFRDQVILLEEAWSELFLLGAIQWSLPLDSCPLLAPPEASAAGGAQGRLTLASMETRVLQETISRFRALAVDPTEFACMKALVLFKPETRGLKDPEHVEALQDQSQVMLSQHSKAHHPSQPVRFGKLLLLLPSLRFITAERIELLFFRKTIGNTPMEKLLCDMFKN
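Material: NR2E3–RetCOR corepressor complex | Quantity: 1.35 nM GST-tagged NR2E3 final | Schedule: 5 h at 4 °C | Replication: Singlicate compound wells | Reagent: RetCOR corepressor, biotinylated, 7 nM | Controls: Biotin wells as high control, 0.6% DMSO wells as low control | Signal: TR-FRET, Eu(K)-anti-GST donor, streptavidin-D2 acceptor, ex 340, em 617/671 nm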
NR2E3 ag-2 = agonists of human NR2E3 nuclear receptor. Q9Y5X4. CHO-S Gal4-NCOR/VP16-NR2E3 two-hybrid, luciferase. inhibition of corepressor binding, % at 3.98 µM. 360,000 tested, 0.35% active. AID 602229;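 active = inhibition above the mean of all tested compounds plus 3 SD, cut at about 70% in these data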;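 also: 0% = DMSO with NR2E3 transfected cells and 100% = cells lacking NR2E3 construct; higher means lower luciferase signal from less NR2E3 corepressor binding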
NR1D1 mod conf = Rev-erb alpha (human) modulation, hit confirmation; shares compounds with Rev-erbA mod; Rev-erb alpha FITC-DNA binding, fluorescence polarization, 90 min; activation, % at 25 µM; 3,000 tested, 61% active; AID 1259319;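 active = activation at or above a set limit, or at least 3 SD above the negative control mean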;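 also: 0% = 35 nM protein with DMSO and 100% = 750 nM protein high control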
RORg DNA counter = RORgamma DNA-binding activity, dose-response counter-screen. shares compounds with Rev-erbA mod. purified RORgamma protein-FITC-DNA binding, fluorescence polarization. IC50, µM. 910 tested, 8% active. AID 1259320;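 active = Compounds whose fitted half-maximal concentration for disrupting protein-DNA binding is below 10 micromolar; the record names Rev-erb in its text, so the target is in doubt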
An asterisk follows results filed as active; . = no result given.

SMILES	PG9 binder	Rev-erbA mod	NR2E3 ag-1	NR2E3 ag-2	NR1D1 mod conf	others
COc1cc(C=O)ccc1OCc1ccncc1	-1	-3	0	3	.
Oc1ccc2ccccc2c1N=Nc1ccccc1F	1	19*	-2	-6	5
COc1ccc(-n2nc(C(=O)NCC(=O)N3CCN(c4cccc(Cl)c4)CC3)c3ccccc3c2=O)c(OC)c1	-1	31*	-1	8	14
N#Cc1ccc(Oc2ccc(-c3nc4ccccc4nc3-c3ccccc3)cc2)cc1C#N	2	23*	6	-13	38*	RORg DNA counter=>40
CN(CC(=O)Nc1cccc(F)c1)C(=O)CCc1nc2sc3c(c2c(=O)[nH]1)CCCC3	2	20*	1	22	7
CCOC(=O)c1ccc(NC(=O)COc2cc(=O)n(CC)c3ccccc23)cc1	1	28*	-1	-1	27*
CCOc1ccccc1NC(=O)c1sc2nc(C)nc(N3CCOCC3)c2c1C	0	41*	-4	5	7
Cc1ccc(OCCNC(=O)CCc2nc3sc4c(c3c(=O)[nH]2)CCCC4)cc1	7	20*	0	-4	12
CN1C2CC(OC(=O)[C@H](CO)c3ccccc3)C[C@H]1[C@H]1OC21 (stereo partly specified)	.	-8	.	.	.
CC(=O)Nc1ccc(S(=O)(=O)c2ccc(NC(C)=O)cc2)cc1	.	2	.	.	.
Cc1ccc(NC(=O)C2CCCN(S(=O)(=O)c3ccc4[nH]c(=O)ccc4c3)C2)cc1C (stereo unspecified)	6	5	1	25	.
S=C(Nc1cccc(Cl)c1)OC1CCC12CCC(c1ccccc1)CC2 (stereo unspecified)	.	1	.	.	.
CCN(C(=O)C1CCCN1S(=O)(=O)c1cccnc1)c1ccccc1 (stereo unspecified)	.	4	.	.	.
NC(=O)CSc1nnc(-c2ccncc2)n1-c1ccc(Cl)cc1	2	-10	4	15	.
COc1ccc2c(c1)c(=O)oc1cc(OCC(=O)NC3CCCCC3)ccc12	4	-9	2	7	.
CN(c1ccccc1)S(=O)(=O)c1cccc(NC(=O)CSc2nnc(N)s2)c1	2	0	-3	20	.
NS(=O)(=O)c1cc2c(cc1Cl)CN(C1CCCCC1)C2=O	.	-7	.	.	.
CCc1nnc(NC(=O)CSc2nc(-c3ccccc3)cc(-c3ccc(OC)cc3)c2C#N)s1	-1	48*	2	-15	43*
CCOC(=O)c1cc(-c2ccccc2)sc1NC(=S)Nc1cccc(C)n1	2	26*	-4	-3	1
COc1cc(N2N=C(c3ccccc3)CC2c2ccccc2)c(C=O)cc1C=O (stereo unspecified)	1	107*	4	4	75*	RORg DNA counter=>40
CCN(C)C(=O)CNc1nnnn1-c1ccccc1	.	1	.	.	.
O=S(=O)(/N=C(/Nc1nc2ccccc2s1)c1ccccc1)c1ccc(F)cc1	1	19*	.	-25	-3
COc1cccc(C(=O)NCCN2C(=O)C3C4C=CC(C4)C3C2=O)c1 (stereo unspecified)	.	6	.	.	.
O=C(NCCO)[C@H](Cc1ccccc1)NC1(C(=O)NCCN2CCOCC2)CCCCC1	.	5	.	.	.
COc1ccc(-c2nc3ccc(Br)cn3c2Cc2cccc(F)c2)cc1OC	4	18*	.	-6	3
SMILES	PG9 binder	Rev-erbA mod	NR2E3 ag-1	NR2E3 ag-2	NR1D1 mod conf	others
CC(=O)OCC(=O)[C@@]1(O)CCC2C3CCC4=CC(=O)CC[C@]4(C)[C@@]3(F)[C@@H](O)C[C@@]21C (stereo partly specified)	.	-1	.	.	.
O=S1(=O)c2c(NCc3ccco3)cccc2Oc2ccccc2CN1Cc1cn(Cc2ccc(Cl)cc2)nn1	.	2	.	.	.
O=C(O)C(=O)Nc1cccc(-c2nn[nH]n2)c1	.	-2	.	.	.
CC1Cc2ccccc2N1C(=S)NC(=O)c1cccc(Br)c1 (stereo unspecified)	-1	-2	-2	26	.
COc1ccc(C2(C)NC(=O)N(CC(=O)Nc3ccc(-c4nc5ccc(C)cc5s4)cc3)C2=O)cc1 (stereo unspecified)	-2	-7	2	-117	.
COc1ccc(Sc2nc3ccccc3n3c(C(F)(F)F)nnc23)cc1	-5	56*	2	-8	34*	RORg DNA counter=>40
Cc1ccc(-c2nc(SCC(=O)Nc3cc(C)on3)c3c(=O)n(C)c(=O)n(C)c3n2)cc1	1	24*	1	9	18*
COc1cnc(N(C)C)nc1Sc1ccc(Cl)cc1	1	5	0	-18	.
